Results from PMC7906539 (Medicinal chemistry research : an international journal for …, 2020).
Entries after “also recorded” stand apart in the source; their conditions may differ.

Assays:
[1] = tested on: SH-SY5Y cells; assay: Cytotoxicity assay; format: cell-based; details: for Cytotoxicity (SH-SY5Y cells, 24 h): 24 h incubation, CellTiter-Glo; for Cytotoxicity (SH-SY5Y cells, 24 h) / Cytotoxicity as stated in text: SH-SY5Y cells; for Cytotoxicity as stated in text: approximate value for both enantiomers
Outline: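 SH-SY5Y cells seeded at 6000/well in 1:1 EMEM/F12 with 10% FBS. Exposure 24 h at 37 °C, then CellTiter-Glo luminescence read. Percent cytotoxicity normalized to DMSO controls.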

[2] = biological target: His-mHtt and GST-CaM (CaM–mHtt interaction) (Homo sapiens, UniProt P0DP23+P42858); assay: CaM/mHtt AlphaScreen binding assay; details: for IC50: read-out: AlphaScreen CaM–mHtt, IC50, triplicate
Outline: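 His-mHtt (10 nM) preincubated 30 min with test compound, then GST-CaM (10 nM) added for 60 min at room temperature. Ni-chelate acceptor (10 μg/mL) and glutathione donor beads (15 μg/mL) are added for 2 h, then Alpha counts are read. Final 300–0.002 μM, triplicate; % inhibition normalized to DMSO controls.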

[3] = tested on: calcium/CaM-dependent kinase 2γ (CaMK2γ); assay: CaM-dependent kinase assay; format: biochemical, Human; details: single concentration of 100 μM, in the presence of CaM
Outline: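 ADP-Glo reaction with CaMK2γ (12 ng), 25 μM ATP and Autocamtide-2 substrate, carried out with CaM present. Test compound is at a single 100 μM from DMSO; incubation 60 min at room temperature. Luminescent readout gives percent enzyme activity relative to the reaction without compound. Run three times with at least two replicates per experiment; mean ± SEM.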

[4] = biological target: death-associate protein kinase 1 (DAPK1) (Homo sapiens, UniProt P53355); assay: CaM-dependent kinase assay; format: biochemical; details: single concentration of 100 μM, in the presence of CaM
Outline: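 Recombinant DAPK1 (25 ng), run with ADP-Glo at 5 μM ATP with native swine myelin basic protein as substrate, in the presence of CaM. Test compound is added at a single 100 μM (DMSO) and reacted 60 min at room temperature. Luminescence is read, and activity is expressed as percent of the no-compound reaction. Three experiments, ≥2 replicates each; mean ± SEM.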

[5] = tested on: mHtt toxicity in PC12 cells; assay: Protection against mHtt toxicity in neuronal cell model for HD; format: cell-based; details: three different concentrations
Outline: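 Each experiment run at least three times; values reported as mean ± standard error of the mean.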

Chain of His-mHtt and GST-CaM (CaM–mHtt interaction) (P42858 whole entry, one chain of several): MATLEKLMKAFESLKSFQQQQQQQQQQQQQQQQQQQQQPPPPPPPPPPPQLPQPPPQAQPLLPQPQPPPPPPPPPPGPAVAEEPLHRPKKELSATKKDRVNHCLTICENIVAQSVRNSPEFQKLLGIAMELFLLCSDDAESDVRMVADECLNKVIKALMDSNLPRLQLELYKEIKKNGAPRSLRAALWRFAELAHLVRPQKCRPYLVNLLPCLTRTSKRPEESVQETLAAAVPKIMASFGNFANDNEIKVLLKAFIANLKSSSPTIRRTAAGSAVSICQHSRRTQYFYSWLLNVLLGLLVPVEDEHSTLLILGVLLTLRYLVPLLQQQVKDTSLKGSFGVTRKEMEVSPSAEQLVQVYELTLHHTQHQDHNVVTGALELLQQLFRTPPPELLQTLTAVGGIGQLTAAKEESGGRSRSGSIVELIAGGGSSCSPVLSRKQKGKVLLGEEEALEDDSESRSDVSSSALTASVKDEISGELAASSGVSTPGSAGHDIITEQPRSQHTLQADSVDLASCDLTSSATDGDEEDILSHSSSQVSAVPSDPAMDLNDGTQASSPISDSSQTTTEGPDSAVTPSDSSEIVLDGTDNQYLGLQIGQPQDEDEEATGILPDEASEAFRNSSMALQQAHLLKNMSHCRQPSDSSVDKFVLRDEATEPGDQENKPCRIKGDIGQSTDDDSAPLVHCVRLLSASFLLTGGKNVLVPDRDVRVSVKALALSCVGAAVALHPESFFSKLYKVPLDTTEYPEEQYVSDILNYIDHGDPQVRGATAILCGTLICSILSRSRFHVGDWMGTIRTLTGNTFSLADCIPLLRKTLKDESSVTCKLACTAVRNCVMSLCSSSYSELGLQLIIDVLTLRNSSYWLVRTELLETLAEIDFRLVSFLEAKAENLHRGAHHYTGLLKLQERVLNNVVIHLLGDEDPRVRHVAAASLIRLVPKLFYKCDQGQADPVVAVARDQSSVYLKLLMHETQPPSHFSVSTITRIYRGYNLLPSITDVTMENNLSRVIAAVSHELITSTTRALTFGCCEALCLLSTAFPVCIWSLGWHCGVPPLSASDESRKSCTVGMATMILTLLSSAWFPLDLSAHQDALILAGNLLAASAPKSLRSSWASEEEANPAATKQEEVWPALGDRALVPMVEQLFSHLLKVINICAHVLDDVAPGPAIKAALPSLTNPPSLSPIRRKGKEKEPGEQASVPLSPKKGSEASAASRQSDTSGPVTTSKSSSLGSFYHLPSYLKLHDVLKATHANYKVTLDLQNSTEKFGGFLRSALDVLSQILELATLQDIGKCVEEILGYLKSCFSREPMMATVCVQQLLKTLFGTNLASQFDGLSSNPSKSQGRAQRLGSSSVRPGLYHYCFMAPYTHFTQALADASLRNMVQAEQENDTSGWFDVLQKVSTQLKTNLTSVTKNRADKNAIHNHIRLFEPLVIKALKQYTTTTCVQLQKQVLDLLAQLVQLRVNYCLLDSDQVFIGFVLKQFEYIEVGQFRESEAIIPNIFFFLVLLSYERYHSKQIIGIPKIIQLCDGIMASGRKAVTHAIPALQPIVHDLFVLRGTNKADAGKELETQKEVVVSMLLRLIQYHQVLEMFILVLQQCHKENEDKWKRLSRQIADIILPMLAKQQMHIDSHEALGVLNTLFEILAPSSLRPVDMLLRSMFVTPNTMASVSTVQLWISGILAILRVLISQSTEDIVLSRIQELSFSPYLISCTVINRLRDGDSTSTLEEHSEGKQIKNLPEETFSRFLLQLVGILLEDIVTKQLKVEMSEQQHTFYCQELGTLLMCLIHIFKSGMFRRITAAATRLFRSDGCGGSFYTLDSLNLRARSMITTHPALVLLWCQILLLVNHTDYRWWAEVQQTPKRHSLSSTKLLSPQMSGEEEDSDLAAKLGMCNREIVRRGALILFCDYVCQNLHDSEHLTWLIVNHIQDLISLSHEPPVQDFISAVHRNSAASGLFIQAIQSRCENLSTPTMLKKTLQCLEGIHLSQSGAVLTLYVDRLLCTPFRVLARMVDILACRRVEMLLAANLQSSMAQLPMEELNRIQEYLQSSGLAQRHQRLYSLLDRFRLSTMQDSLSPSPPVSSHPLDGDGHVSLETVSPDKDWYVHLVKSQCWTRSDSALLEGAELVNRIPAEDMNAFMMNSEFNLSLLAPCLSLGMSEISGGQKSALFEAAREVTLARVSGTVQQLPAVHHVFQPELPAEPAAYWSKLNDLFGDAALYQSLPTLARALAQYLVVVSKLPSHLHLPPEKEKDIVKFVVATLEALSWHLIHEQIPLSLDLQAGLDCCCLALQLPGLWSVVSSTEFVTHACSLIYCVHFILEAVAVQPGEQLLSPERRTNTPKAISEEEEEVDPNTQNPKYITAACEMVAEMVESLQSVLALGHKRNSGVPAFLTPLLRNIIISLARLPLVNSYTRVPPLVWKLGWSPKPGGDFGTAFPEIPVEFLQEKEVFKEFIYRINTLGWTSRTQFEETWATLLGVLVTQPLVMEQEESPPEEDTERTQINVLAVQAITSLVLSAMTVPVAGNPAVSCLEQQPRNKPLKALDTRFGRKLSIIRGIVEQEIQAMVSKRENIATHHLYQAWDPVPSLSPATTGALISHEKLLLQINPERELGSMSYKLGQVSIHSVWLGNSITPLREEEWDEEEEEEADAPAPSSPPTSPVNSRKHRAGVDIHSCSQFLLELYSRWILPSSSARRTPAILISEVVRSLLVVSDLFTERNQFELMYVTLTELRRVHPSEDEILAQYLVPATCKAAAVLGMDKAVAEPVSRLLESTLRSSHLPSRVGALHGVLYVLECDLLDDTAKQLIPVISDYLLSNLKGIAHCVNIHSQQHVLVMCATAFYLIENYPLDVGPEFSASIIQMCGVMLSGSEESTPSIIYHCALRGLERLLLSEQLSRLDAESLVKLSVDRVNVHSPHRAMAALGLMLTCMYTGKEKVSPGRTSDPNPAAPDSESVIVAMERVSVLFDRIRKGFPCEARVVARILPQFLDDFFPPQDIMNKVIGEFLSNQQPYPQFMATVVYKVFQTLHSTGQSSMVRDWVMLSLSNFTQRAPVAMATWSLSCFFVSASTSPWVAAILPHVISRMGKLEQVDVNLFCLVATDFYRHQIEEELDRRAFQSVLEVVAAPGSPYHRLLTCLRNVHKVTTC
Chain of death-associate protein kinase 1 (DAPK1) (P53355 1-363): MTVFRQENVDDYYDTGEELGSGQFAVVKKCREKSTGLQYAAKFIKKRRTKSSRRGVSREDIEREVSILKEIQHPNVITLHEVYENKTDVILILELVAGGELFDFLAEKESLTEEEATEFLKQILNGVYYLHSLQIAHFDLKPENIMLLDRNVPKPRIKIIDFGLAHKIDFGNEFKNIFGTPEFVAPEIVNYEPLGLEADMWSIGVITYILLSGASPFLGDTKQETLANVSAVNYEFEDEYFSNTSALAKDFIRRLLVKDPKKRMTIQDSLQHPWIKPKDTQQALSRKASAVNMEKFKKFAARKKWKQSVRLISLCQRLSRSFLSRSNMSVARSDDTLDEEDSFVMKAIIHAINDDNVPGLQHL

CC(C)C[C@@H](C(=O)NCC1CCCCC1)N1CCC(=O)c2ccccc2S1(=O)=O [Compound 11g, (S)-W-(Cyclohexylmethyl)-2-(1,1-dioxido-5-oxo-4,5-dihydrobenzo[f][1,2]thiazepin-2(3H)-yl)-4-methylpentanamide]
Cytotoxicity (SH-SY5Y cells, 24 h) [1]: 40.1 µM | IC50 [2]: 31 µM

C=C1CCN([C@H](CC(C)C)C(=O)NCc2ccc(Cl)cc2)S(=O)(=O)c2ccccc21 [Compound 10c, (R)-N-(4-Chlorobenzyl)-4-methyl-2-(5-methylene-1,1-dioxido-4,5-dihydrobenzo[f][1,2]thiazepin-2(3H)-yl) pentanamide]
Inhibition of CaMK2γ enzyme activity (in words) [3]: did not significantly inhibit | Cytotoxicity (SH-SY5Y cells, 24 h) [1]: 86 ± 9 µM | Cytotoxicity as stated in text [1]: ca. 90 pM | IC50 [2]: 3 µM | Inhibition of DAPK1 enzyme activity (in words) [4]: did not significantly inhibit

CC(C)C[C@@H](C(=O)NCCc1ccc(Cl)c(Cl)c1)N1CCC(=O)c2ccccc2S1(=O)=O [Compound 11h, (S)-N-(3,4-Dichlorophenethyl)-2-(1,1-dioxido-5-oxo-4,5-dihydrobenzo[f][1,2]thiazepin-2(3H)-yl)-4-methylpentanamide]
Cytotoxicity (SH-SY5Y cells, 24 h) [1]: 32.3 µM | IC50 [2]: 0.97 µM

C=C1CCN([C@@H](CC(C)C)C(=O)NCc2ccc(Cl)cc2)S(=O)(=O)c2ccccc21 [Compound 9c, (S)-N-(4-Chlorobenzyl)-4-methyl-2-(5-methylene-1,1-dioxido-4,5-dihydrobenzo[f][1,2]thiazepin-2(3H)-yl) pentanamide]
Inhibition of CaMK2γ enzyme activity (in words) [3]: did not significantly inhibit | Cytotoxicity (SH-SY5Y cells, 24 h) [1]: 94 ± 3 µM | Cytotoxicity as stated in text [1]: ca. 90 pM | IC50 [2]: 2.8 µM | Inhibition of DAPK1 enzyme activity (in words) [4]: did not significantly inhibit

C=C1CCN([C@@H](CC(C)C)C(=O)NCc2ccc(OC)cc2)S(=O)(=O)c2ccccc21 [Compound 9f, (S)-N-(4-Methoxybenzyl)-4-methyl-2-(5-methylene-1,1-dioxido-4,5-dihydrobenzo[f][1,2]thiazepin-2(3H)-yl) pentanamide]
Cytotoxicity (SH-SY5Y cells, 24 h) [1]: >300 µM | Disruption of mHtt-CaM PPI (in words) [2]: lost all mHtt-CaM disruption activity | IC50 [2]: > 300 µM

C=C1CCN([C@H](CC(C)C)C(=O)NCc2ccc(Cl)c(Cl)c2)S(=O)(=O)c2ccccc21 [Compound 10a, (R)-N-(3,4-Dichlorobenzyl)-4-methyl-2-(5-methylene-1,1-dioxido-4,5-dihydrobenzo[f][1,2]thiazepin-2(3H)-yl) pentanamide]
Cytotoxicity (SH-SY5Y cells, 24 h) [1]: >300 µM | IC50 [2]: 0.98 µM

COc1ccc(CNC(=O)[C@H](CC(C)C)N2CCC(=O)c3ccccc3S2(=O)=O)cc1 [Compound 11f, (S)-2-(1,1-Dioxido-5-oxo-4,5-dihydrobenzo[f][1,2]thiazepin-2(3H)-yl)-N-(4-methoxybenzyl)-4-methylpentanamide]
Cytotoxicity (SH-SY5Y cells, 24 h) [1]: 44.6 µM | Disruption of mHtt-CaM PPI (in words) [2]: retained marginal activity | IC50 [2]: 52.6 µM

C=C1CCN([C@H](CC(C)C)C(=O)NCC2CCCCC2)S(=O)(=O)c2ccccc21 [Compound 10g, (R)-N-(Cyclohexylmethyl)-4-methyl-2-(5-methylene-1,1-dioxido-4,5-dihydrobenzo[f][1,2]thiazepin-2(3H)-yl) pentanamide]
Cytotoxicity (SH-SY5Y cells, 24 h) [1]: 99 ± 4 µM | IC50 [2]: 12.2 µM

CC(C)C[C@@H](C(=O)NCc1ccc(Cl)c(Cl)c1)N1CCC(=O)c2ccccc2S1(=O)=O [Compound 11a, (S) -N-(3,4-Dichlorobenzyl)-2-(1,1-dioxido-5-oxo-4,5-dihydrobenzo[f][1,2]thiazepin-2(3H)-yl)-4-methylpentanamide]
Cytotoxicity (SH-SY5Y cells, 24 h) [1]: 39.8 µM | IC50 [2]: 2.14 µM

Cc1ccc(CNC(=O)[C@H](CC(C)C)N2CCC(=O)c3ccccc3S2(=O)=O)cc1 [Compound 11e, (S)-2-(1,1-Dioxido-5-oxo-4,5-dihydrobenzo[f][1,2]thiazepin-2(3H)-yl)-4-methyl-N-(4-methylbenzyl)pentanamide]
Cytotoxicity (SH-SY5Y cells, 24 h) [1]: 43.4 µM | IC50 [2]: 24.5 µM

C=C1CCN([C@@H](CC(C)C)C(=O)NCC2CCCCC2)S(=O)(=O)c2ccccc21 [Compound 9g, (S)-N-(Cyclohexylmethyl)-4-methyl-2-(5-methylene-1,1-dioxido-4,5-dihydrobenzo[f][1,2]thiazepin-2(3H)-yl) pentanamide]
Cytotoxicity (SH-SY5Y cells, 24 h) [1]: 101 ± 5 µM | IC50 [2]: 16.6 µM

C=C1CCN([C@H](CC(C)C)C(=O)NCc2ccc(Cl)c(C(F)(F)F)c2)S(=O)(=O)c2ccccc21 [Compound 10d, (R)-N-(4-Chloro-3-(trifluoromethyl)benzyl)-4-methyl-2-(5-methylene-1,1-dioxido-4,5-dihydrobenzo[f][1,2]thiazepin-2 (3H)-yl)pentanamide]
Cytotoxicity (SH-SY5Y cells, 24 h) [1]: >300 µM | IC50 [2]: 1.8 µM

C=C1CCN([C@@H](CC(C)C)C(=O)NCc2ccc(C)cc2)S(=O)(=O)c2ccccc21 [Compound 9e, (S)-4-Methyl-N-(4-methylbenzyl)-2-(5-methylene-1,1-dioxido-4,5-dihydrobenzo[f][1,2]thiazepin-2(3H)-yl) pentanamide]
Cytotoxicity (SH-SY5Y cells, 24 h) [1]: 102 ± 7 µM | IC50 [2]: 15 µM

C=C1CCN([C@H](CC(C)C)C(=O)NCc2ccc(OC)cc2)S(=O)(=O)c2ccccc21 [Compound 10f, (R)-N-(4-Methoxybenzyl)-4-methyl-2-(5-methylene-1,1-dioxido-4,5-dihydrobenzo[f][1,2]thiazepin-2(3H)-yl) pentanamide]
Cytotoxicity (SH-SY5Y cells, 24 h) [1]: >300 µM | Disruption of mHtt-CaM PPI (in words) [2]: lost all mHtt-CaM disruption activity | IC50 [2]: > 300 µM

CC(C)C[C@@H](C(=O)NCc1ccc(Cl)cc1)N1CCC(=O)c2ccccc2S1(=O)=O [Compound 11c, (S)-N-(4-Chlorobenzyl)-2-(1,1-dioxido-5-oxo-4,5-dihydrobenzo[f][1,2]thiazepin-2(3H)-yl)-4-methylpentanamide]
Cytotoxicity (SH-SY5Y cells, 24 h) [1]: 41.4 µM | IC50 [2]: 11.2 µM

CC(C)C[C@@H](C(=O)NCc1ccc(Cl)c(C(F)(F)F)c1)N1CCC(=O)c2ccccc2S1(=O)=O [Compound 11d, (S)-N-(4-Chloro-3-(trifluoromethyl)benzyl)-2-(1,1-dioxido-5-oxo-4,5-dihydrobenzo[f][1,2]thiazepin-2(3H)-yl)-4-methylpentanamide]
Cytotoxicity (SH-SY5Y cells, 24 h) [1]: 44.2 µM | IC50 [2]: 2.03 µM

C=C1CCN([C@@H](CC(C)C)C(=O)NCc2ccc(Cl)c(Cl)c2)S(=O)(=O)c2ccccc21 [Compound 9a]
Toxicity to SH-SY5Y cells (in words) [1]: no measurable toxicity | Cytotoxicity (SH-SY5Y cells, 24 h) [1]: >300 µM | Disruption of mHtt-CaM PPI (in words) [2]: retained activity | IC50 [2]: 1.03 µM

CC(C)C[C@@H](C(=O)NCc1ccccc1)N1CCC(=O)c2ccccc2S1(=O)=O [Compound 11b, (S)-N-Benzyl-2-(1,1-dioxido-5-oxo-4,5-dihydrobenzo[f][1,2]thiazepin-2(3H)-yl)-4-methylpentanamide]
Cytotoxicity (SH-SY5Y cells, 24 h) [1]: 43.8 µM | IC50 [2]: 14.6 µM

C=C1CCN([C@H](CC(C)C)C(=O)NCc2ccc(C)cc2)S(=O)(=O)c2ccccc21 [Compound 10e, (R)-4-Methyl-N-(4-methylbenzyl)-2-(5-methylene-1,1-dioxido-4,5-dihydrobenzo[f][1,2]thiazepin-2(3H)-yl) pentanamide]
Cytotoxicity (SH-SY5Y cells, 24 h) [1]: 64 ± 2.5 µM | IC50 [2]: 15.1 µM

C=C1CCN([C@@H](CC(C)C)C(=O)NCc2ccc(Cl)c(C(F)(F)F)c2)S(=O)(=O)c2ccccc21 [Compound 9d, (S)-N-(4-Chloro-3-(trifluoromethyl)benzyl)-4-methyl-2-(5-methylene-1,1-dioxido-4,5-dihydrobenzo[f][1,2]thiazepin-2 (3H)-yl)pentanamide]
Inhibition of CaMK2γ enzyme activity (in words) [3]: did not significantly inhibit | Protection against mHtt toxicity (in words) [5]: barely measurable activity; also recorded: do not show protection; also recorded: no significant rescue of the toxicity | Cytotoxicity (SH-SY5Y cells, 24 h) [1]: >300 µM | IC50 [2]: 1.38 µM | Inhibition of DAPK1 enzyme activity (in words) [4]: did not significantly inhibit

C=C1CCN([C@@H](CC(C)C)C(=O)NCc2ccccc2)S(=O)(=O)c2ccccc21 [Compound 9b]
Cytotoxicity (SH-SY5Y cells, 24 h) [1]: >300 µM | IC50 [2]: 12.4 µM

C=C1CCN([C@H](CC(C)C)C(=O)NCc2ccccc2)S(=O)(=O)c2ccccc21 [Compound 10b, (R)-N-Benzyl-4-methyl-2-(5-methylene-1,1-dioxido-4,5-dihydrobenzo[f][1,2]thiazepin-2(3H)-yl)pentanamide]
Cytotoxicity (SH-SY5Y cells, 24 h) [1]: 87 ± 2 µM | IC50 [2]: 12.7 µM

C=C1CCN([C@H](CC(C)C)C(=O)NCCc2ccc(Cl)c(Cl)c2)S(=O)(=O)c2ccccc21 [Compound 10h]
Inhibition of CaMK2γ enzyme activity (in words) [3]: did not significantly inhibit | Cytotoxicity (SH-SY5Y cells, 24 h) [1]: >300 µM | IC50 [2]: 0.5 µM | Inhibition of DAPK1 enzyme activity (in words) [4]: did not significantly inhibit
